This is an account of results in ChEMBL document CHEMBL6096655, “Discovery of a novel, selective CK2 inhibitor class with an unusual basic scaffold” (Eur J Med Chem, 2025).

The structures appear in SMILES notation.

Assay [1] concerns the target Dual specificity tyrosine-phosphorylation-regulated kinase 2 (Homo sapiens) (UniProt Q92630). Put plainly: Inhibition of human DYRK2 at 2 uM by Eurofins kinase assay relative to control.
For assay [2], the system named is 786-0. Put plainly: Antiproliferative activity against human 786-0 cells assessed as inhibition of cell growth at 30 uM measured after 3 to 4 days by MTT assay relative to control. In kind it is functional. The conditions noted are these: time 3-4 day. Summed up:
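786-O cells (RPMI, 10% FCS) seeded at 5000 per well and left overnight. Compound was added at a single 30 µM concentration in 1% FCS medium (DMSO max. 0.2%). Cells grew 3–4 days at 37 °C, 5% CO₂, with no medium change, and were read by MTT. Percent inhibition is the mean of duplicates that differed by ≤10%.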

The target of assay [3] is Aurora kinase B (Homo sapiens) (UniProt Q96GD4). Put plainly: Inhibition of human recombinant AURKB at 2 uM by Eurofins kinase assay relative to control.
For assay [4], the target named is Serine/threonine-protein kinase D1 (Homo sapiens) (UniProt Q15139). The assay can be described thus: Inhibition of human recombinant PRKD1 at 2 uM by Eurofins kinase assay relative to control.
The nature of assay [5]: Upregulation of PARP cleavage in human U-937 cells by measuring signal 2 at 15 uM measured after 48 hrs by immunoblot analysis. In kind it is functional. A digest of the protocol:
(§1)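 U937 lymphoma cells grown in RPMI with 2 mM L-glutamine, 1 % pen/strep and 10 % FCS; exposed to compound or DMSO solvent control for 48 h. Total cellular proteins harvested and immunoblotted with an antibody against phosphorylated CK2-substrate motifs and for PARP. Read-out is the densitometric ratio of cleaved to uncleaved PARP signal. Representative of two independent experiments.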

Assay [6] has as its target Glycogen synthase kinase-3 beta (Homo sapiens) (UniProt P49841). Put plainly: Inhibition of human recombinant GSK3B at 2 uM by Eurofins kinase assay relative to control.
In assay [7] the target is Mitogen-activated protein kinase 12 (Homo sapiens) (UniProt P53778). The assay can be described thus: Inhibition of human recombinant MAPK12 at 2 uM by Eurofins kinase assay relative to control.
The target of assay [8] is CDC7/DBF4 (Cell division cycle 7-related protein kinase/Activator of S phase kinase) (Homo sapiens) (UniProt Q9UBU7+O00311). Put plainly: Inhibition of human recombinant GST tagged CDC7/DBF4 expressed in Baculovirus expression system at 2 uM by Eurofins kinase assay relative to control.
For assay [9], the target named is Hepatocyte growth factor receptor (Homo sapiens) (UniProt P08581). Put plainly: Inhibition of human MET at 2 uM by Eurofins kinase assay relative to control.
Assay [10] deals with cAMP-dependent protein kinase catalytic subunit alpha (Homo sapiens) (UniProt P17612). Put plainly: Inhibition of human recombinant PRKACA at 2 uM by Eurofins kinase assay relative to control.
The species named for assay [11] is Homo sapiens. Put plainly: Inhibition of human recombinant GST tagged CDK1/cyclin B expressed in insect cells at 2 uM by Eurofins kinase assay relative to control.
In assay [12] the test system is 786-0. Put plainly: Antiproliferative activity against human 786-0 cells assessed as inhibition of cell growth measured after 3 to 4 days by MTT assay. In kind it is functional. The conditions noted are these: time 3-4 day. A digest of the protocol: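 786-O or U937 cells grown in RPMI with 2 mM L-glutamine, 1% pen/strep and 10% FCS. Cells were seeded at 5000 per well and left overnight, then switched to 1% FCS medium containing compound or DMSO (max. 0.2% final). Growth ran 3–4 days at 37 °C in 5% CO₂ without medium change, followed by MTT read-out. GI50 is the mean ± SD of at least two independent experiments.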

For assay [13], the target named is Serine/threonine-protein kinase Chk1 (Homo sapiens) (UniProt O14757). Put plainly: Inhibition of human recombinant CHK1 at 2 uM by Eurofins kinase assay relative to control.
The target of assay [14] is T1, Hsp90 co-chaperone Cdc37 (Homo sapiens) (UniProt Q16543).
T1 sequence (whole entry): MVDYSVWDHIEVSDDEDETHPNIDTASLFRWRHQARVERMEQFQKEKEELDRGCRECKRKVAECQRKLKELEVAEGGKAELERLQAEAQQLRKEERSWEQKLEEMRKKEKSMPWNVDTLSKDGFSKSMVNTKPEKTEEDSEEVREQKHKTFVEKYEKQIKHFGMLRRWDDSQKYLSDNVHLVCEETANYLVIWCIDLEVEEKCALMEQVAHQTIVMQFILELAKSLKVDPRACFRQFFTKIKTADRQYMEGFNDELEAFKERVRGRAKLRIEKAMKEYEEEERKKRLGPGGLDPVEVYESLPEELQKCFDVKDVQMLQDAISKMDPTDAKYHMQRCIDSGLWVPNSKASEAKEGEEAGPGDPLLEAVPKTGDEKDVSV
Put plainly: Inhibition of CDC37 phosphorylation in human 786-O cells at 10 uM measured after 48 hrs by immunoblot analysis relative to control.

Assay [15] in a line: Upregulation of PARP cleavage in human U-937 cells by measuring signal 2 at 30 uM measured after 48 hrs by immunoblot analysis. In kind it is functional. Summed up: as §1
Assay [16] in a line: Upregulation of PARP cleavage in human U-937 cells by measuring signal 1 at 30 uM measured after 48 hrs by immunoblot analysis. In kind it is functional. Summed up:
(§2)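 U937 cells exposed to compound or DMSO for 48 h, then lysed in Laemmli buffer. Lysates were run on 8–16% gradient SDS-PAGE, semi-dry blotted to PVDF and probed for PARP. Detection used IR-fluorescent secondary antibodies. The cleaved/uncleaved PARP signal ratio was obtained by densitometry. Results are representative of two independent experiments.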

Assay [17] deals with Signal transducer and activator of transcription 3 (Homo sapiens) (UniProt P40763). Put plainly: Inhibition of STAT3 phosphorylation in human 786-O cells at 6 uM measured after 48 hrs by immunoblot analysis relative to control.
Assay [18] can be described thus: Upregulation of PARP cleavage in human U-937 cells by measuring signal 1 at 5 uM measured after 48 hrs by immunoblot analysis. Format: functional. Summed up: as §2
The nature of assay [19]: Upregulation of PARP cleavage in human U-937 cells by measuring signal 2 at 10 uM measured after 48 hrs by immunoblot analysis. In kind it is functional. Summed up: as §2
For assay [20], the target named is Serine/threonine-protein kinase haspin (Homo sapiens) (UniProt Q8TF76). Put plainly: Inhibition of human recombinant GSG2 at 2 uM by Eurofins kinase assay relative to control.
The test system of assay [21] is Mast/stem cell growth factor receptor Kit (Homo sapiens), P10721 [D816H]. The assay can be described thus: Inhibition of human recombinant GST/His tagged KIT D816H mutant expressed in insect cells at 2 uM by Eurofins kinase assay relative to control.
Assay [22] has as its system 786-0. The assay can be described thus: Induction of cell death in human 786-0 cells assessed as cell viability measured after 11 hrs by CellCyteX live-cell microscopy analysis. In kind it is functional, cell-based. The conditions noted are these: dose 10-20 µM. Summed up: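 786-O cells seeded at 3×10³ per well and grown 24 h. Compound was then added in culture medium containing 125 nM Cytotox Green, at 0.2% (v/v) final DMSO, and kept at 37 °C in 5% CO₂. Green fluorescence images of dead cells were taken every 3 h by live-cell microscopy and normalized to the DMSO control. Results are representative of three independent measurements.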

Mast/stem cell growth factor receptor Kit (Homo sapiens), P10721 [D816H], sequence (P10721 whole entry D816H): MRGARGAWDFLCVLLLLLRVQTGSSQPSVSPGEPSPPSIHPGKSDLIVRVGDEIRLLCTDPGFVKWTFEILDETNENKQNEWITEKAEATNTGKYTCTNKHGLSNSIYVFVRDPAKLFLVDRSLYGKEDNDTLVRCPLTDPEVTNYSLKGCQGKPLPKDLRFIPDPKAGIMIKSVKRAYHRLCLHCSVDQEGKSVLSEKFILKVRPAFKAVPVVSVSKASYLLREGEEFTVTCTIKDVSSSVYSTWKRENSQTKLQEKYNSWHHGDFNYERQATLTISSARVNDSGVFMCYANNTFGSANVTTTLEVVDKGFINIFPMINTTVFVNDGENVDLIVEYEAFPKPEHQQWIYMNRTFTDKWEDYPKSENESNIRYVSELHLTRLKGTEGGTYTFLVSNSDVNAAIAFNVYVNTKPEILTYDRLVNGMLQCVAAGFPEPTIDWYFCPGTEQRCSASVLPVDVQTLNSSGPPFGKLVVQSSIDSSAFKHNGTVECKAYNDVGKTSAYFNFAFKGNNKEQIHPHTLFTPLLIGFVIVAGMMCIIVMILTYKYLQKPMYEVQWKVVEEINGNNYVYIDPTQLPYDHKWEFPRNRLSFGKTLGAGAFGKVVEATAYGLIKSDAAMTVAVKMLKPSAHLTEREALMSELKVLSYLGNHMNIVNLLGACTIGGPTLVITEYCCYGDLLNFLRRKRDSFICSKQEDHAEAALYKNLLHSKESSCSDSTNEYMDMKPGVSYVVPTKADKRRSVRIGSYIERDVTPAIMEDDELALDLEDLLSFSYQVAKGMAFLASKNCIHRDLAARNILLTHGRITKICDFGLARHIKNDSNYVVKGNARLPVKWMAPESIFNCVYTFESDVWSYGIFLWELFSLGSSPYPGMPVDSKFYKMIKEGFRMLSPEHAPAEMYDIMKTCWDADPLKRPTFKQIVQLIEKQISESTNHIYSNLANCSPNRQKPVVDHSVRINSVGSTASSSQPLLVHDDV
Signal transducer and activator of transcription 3 (Homo sapiens), sequence (P40763 whole entry): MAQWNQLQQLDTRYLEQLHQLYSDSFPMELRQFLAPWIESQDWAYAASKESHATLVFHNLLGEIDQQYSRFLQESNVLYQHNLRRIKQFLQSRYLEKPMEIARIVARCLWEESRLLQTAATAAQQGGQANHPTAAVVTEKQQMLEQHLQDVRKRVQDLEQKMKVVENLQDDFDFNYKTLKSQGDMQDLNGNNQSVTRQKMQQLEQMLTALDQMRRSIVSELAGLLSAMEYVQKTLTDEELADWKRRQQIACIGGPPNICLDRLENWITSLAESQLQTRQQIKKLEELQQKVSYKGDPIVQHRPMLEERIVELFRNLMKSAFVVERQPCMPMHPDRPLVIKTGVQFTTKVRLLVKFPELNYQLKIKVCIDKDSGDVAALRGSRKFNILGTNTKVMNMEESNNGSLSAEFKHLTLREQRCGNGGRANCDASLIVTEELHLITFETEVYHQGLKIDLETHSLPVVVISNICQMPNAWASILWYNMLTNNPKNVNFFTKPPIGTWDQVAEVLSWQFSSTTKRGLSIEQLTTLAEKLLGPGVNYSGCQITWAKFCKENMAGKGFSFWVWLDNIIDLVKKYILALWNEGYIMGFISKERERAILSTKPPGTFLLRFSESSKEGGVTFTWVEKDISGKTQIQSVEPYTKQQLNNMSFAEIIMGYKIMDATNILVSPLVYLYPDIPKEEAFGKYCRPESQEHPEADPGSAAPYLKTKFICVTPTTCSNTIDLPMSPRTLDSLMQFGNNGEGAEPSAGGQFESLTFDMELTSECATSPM
Mitogen-activated protein kinase 12 (Homo sapiens), sequence (P53778 whole entry): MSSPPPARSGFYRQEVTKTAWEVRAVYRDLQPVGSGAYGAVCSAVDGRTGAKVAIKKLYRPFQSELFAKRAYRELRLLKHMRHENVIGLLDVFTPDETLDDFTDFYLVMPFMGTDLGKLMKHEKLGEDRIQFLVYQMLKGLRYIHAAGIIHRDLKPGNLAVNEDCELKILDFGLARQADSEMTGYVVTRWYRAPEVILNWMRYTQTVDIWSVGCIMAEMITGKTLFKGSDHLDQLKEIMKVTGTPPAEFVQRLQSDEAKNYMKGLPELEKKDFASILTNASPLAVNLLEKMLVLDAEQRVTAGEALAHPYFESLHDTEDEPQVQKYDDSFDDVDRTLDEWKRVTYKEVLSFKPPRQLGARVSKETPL
Aurora kinase B (Homo sapiens), sequence (Q96GD4 whole entry): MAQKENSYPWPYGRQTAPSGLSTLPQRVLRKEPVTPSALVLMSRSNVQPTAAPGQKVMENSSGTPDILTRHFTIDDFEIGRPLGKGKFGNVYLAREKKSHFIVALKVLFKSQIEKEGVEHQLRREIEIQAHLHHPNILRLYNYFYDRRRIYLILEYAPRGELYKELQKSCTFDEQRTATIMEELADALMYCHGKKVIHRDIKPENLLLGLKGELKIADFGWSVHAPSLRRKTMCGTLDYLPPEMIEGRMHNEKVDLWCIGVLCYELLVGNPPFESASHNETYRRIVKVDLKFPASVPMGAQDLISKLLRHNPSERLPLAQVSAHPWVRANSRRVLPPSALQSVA
Dual specificity tyrosine-phosphorylation-regulated kinase 2 (Homo sapiens), sequence (Q92630 whole entry): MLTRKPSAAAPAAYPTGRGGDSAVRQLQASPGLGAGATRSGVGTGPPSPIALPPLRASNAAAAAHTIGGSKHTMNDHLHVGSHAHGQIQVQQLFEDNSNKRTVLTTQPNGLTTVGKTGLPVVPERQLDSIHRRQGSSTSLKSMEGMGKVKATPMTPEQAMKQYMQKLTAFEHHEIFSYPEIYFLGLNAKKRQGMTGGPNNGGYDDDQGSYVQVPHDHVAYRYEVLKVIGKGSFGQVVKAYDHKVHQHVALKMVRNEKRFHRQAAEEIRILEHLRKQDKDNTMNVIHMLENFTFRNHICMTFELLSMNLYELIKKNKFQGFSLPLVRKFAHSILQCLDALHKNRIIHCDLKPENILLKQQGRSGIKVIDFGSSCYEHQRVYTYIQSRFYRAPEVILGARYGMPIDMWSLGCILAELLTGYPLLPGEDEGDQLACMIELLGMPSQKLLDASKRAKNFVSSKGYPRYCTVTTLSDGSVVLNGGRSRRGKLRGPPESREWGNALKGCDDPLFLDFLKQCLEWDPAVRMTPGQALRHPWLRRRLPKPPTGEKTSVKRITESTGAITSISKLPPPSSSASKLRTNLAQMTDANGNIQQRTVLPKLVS
Serine/threonine-protein kinase D1 (Homo sapiens), sequence (Q15139 whole entry): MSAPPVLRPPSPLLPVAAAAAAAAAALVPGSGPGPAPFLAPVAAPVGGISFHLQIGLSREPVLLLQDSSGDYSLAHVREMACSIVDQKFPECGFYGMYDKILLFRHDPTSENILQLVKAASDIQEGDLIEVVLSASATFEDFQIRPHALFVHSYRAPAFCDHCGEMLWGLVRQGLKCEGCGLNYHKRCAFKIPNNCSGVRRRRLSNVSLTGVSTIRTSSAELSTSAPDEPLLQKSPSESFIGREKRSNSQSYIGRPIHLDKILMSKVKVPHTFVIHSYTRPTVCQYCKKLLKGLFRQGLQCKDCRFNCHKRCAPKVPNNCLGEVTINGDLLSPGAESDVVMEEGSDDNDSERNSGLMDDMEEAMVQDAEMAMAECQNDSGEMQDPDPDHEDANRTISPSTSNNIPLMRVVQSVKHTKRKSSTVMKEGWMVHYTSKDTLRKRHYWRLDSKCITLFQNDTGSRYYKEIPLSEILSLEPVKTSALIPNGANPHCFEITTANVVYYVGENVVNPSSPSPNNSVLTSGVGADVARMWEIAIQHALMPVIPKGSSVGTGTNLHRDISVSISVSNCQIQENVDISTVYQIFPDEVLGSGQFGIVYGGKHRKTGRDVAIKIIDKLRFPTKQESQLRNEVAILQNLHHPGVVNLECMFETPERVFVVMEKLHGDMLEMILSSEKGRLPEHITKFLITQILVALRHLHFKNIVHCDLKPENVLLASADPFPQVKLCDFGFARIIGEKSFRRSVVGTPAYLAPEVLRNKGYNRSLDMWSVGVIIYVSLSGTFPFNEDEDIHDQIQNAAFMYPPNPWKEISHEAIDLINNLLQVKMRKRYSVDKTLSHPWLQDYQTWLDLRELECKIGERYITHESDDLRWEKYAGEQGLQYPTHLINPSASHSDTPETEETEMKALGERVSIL
Serine/threonine-protein kinase Chk1 (Homo sapiens), sequence (O14757 whole entry): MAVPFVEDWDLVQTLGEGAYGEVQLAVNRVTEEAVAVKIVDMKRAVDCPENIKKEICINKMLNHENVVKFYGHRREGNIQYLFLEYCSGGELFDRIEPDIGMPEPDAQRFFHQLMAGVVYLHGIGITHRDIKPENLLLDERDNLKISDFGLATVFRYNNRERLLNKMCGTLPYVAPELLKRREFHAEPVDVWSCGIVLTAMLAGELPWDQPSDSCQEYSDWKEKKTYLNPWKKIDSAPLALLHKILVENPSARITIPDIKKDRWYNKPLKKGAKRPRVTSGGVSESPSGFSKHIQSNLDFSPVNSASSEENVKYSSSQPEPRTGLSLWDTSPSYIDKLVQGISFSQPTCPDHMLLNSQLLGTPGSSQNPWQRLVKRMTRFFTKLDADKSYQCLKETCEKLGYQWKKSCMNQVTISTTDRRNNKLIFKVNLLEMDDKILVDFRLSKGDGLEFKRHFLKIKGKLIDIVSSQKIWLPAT
Glycogen synthase kinase-3 beta (Homo sapiens), sequence (P49841 whole entry, looked up): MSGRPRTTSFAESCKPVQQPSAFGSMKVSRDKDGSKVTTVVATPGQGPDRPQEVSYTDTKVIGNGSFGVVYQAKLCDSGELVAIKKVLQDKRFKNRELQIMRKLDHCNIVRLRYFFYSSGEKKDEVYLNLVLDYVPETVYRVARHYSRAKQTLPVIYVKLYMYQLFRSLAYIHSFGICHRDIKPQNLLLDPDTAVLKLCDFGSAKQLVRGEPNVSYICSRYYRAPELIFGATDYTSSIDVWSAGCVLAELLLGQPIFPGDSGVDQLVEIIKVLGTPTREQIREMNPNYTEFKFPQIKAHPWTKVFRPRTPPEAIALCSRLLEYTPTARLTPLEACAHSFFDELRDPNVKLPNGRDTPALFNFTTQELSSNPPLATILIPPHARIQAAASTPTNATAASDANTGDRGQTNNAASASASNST

Turning to `Clc1ccc(N2CCN(c3ncnc4sc5c(c34)CCNC5)CC2)cc1.O=C(O)C(F)(F)F`, the inhibition in [1] amounted to 9%; in assay [3] it was 4%; in [4], 10%; in [6] it was 0%; in assay [7], 5%; in [8] it was 0%. In addition, the inhibition in assay [9] came out at 2%; in assay [10], 6%; in assay [11], 4%; in assay [13], 16%; in assay [14], 12%; in [17], 64%. The inhibition in assay [20] turned out to be 5%; in [21], 4%. Further, the inhibition at 30 µM in assay [2] is 102%. Also, the Activity was 72% in assay [5]; 95% in assay [15]; 98% in assay [16]; 72% in assay [18]; 38% in [19]; “Dose-dependent-effect” in assay [22]. Moreover, the GI50 in assay [12] worked out at 7.3 µM.
